What was measured:
Mus musculus [1] = test: Hypothermia in mice after perorla administration; assay type: functional
In short: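 Groups of three CFW mice were dosed orally. Rectal temperature was taken 15 min, 2.5 h and 5 h after dosing. Mean changes from each group's mean initial temperature were summed as a "temperature index". ED_min is the minimum dose (mg/kg) giving an index at least 5 lower than the control group.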

[2] = (§1) Lethal dose in mice after perorla administration; assay type: toxicity, organism-based; settings: mouse, in vivo, po
In short: (§2)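 CFW albino mice (19–21 g), groups of three, given oral doses up to 800 mg/kg as solution or suspension. Mortality and gross behavioural changes observed over 48 h; LD50 approximated from the outcome.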

Mus musculus [3] = test: as §1; assay type: toxicity, organism-based; settings: in vivo, po; in short: as §2
Rattus norvegicus [4] = test: Compound was evaluated for its ability to block conditioned avoidance response (CAR) in rats; Dose administered perorally is 25 mg/kg; 76-99% block; assay type: functional; settings: route oral
Rattus norvegicus [5] = test: compound was evaluated for its ability to produce catalepsy activity in rats; Dose administered perorally is 25 mg/kg; assay type: functional; settings: route oral
In short: (§3)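 Groups of eight Lilly Wistar rats (180–190 g) were dosed orally and checked at 0.5, 1, 1.5, 2, 3, 4 and 5 h. Front paws were placed on a 1.5-cm rod 7 cm above the table, and posture was timed up to 20 min. Release within 10 s counted as noncataleptic. Each rat was scored 0–5 by hold time. Maximum scores per animal were summed, giving a group maximum of 40.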

Rattus norvegicus [6] = test: Compound was evaluated for its ability to block conditioned avoidance response (CAR) in rats; Dose administered perorally is 10 mg/kg; 51-75% block; assay type: functional; settings: route oral
Rattus norvegicus [7] = species: Rattus norvegicus; test: compound was evaluated for its ability to produce catalepsy activity in rats; assay type: functional; in short: as §3
Rattus norvegicus [8] = test: Compound was evaluated for its ability to block conditioned avoidance response (CAR) in rats; Dose administered perorally is 50 mg/kg; 26-30% block; assay type: functional; settings: route oral
Rattus norvegicus [9] = test: Compound was evaluated for its ability to block conditioned avoidance response (CAR) in rats; Dose administered perorally is 10; 51-75% block; assay type: functional
Rattus norvegicus [10] = test: Compound was evaluated for its ability to block conditioned avoidance response (CAR) in rats; Dose administered perorally is 50 mg/kg; no significant block 0-25%; assay type: functional; settings: route oral
Rattus norvegicus [11] = test: Compound was evaluated for its ability to block conditioned avoidance response (CAR) in rats; Dose administered perorally is 50 mg/kg; 31-50% block; assay type: functional; settings: route oral
Rattus norvegicus [12] = test: compound was evaluated for its ability to produce catalepsy activity in rats; Dose administered perorally is 50 mg/kg; assay type: functional; settings: route oral; in short: as §3
Rattus norvegicus [13] = test: Compound was evaluated for its ability to block conditioned avoidance response (CAR) in rats; Dose administered perorally is 12.5 mg/kg; 51-75% block; assay type: functional; settings: route oral
Rattus norvegicus [14] = test: Compound was evaluated for its ability to block conditioned avoidance response (CAR) in rats; Dose administered perorally is 10 mg/kg; no significant block 0-25%; assay type: functional; settings: route oral
Rattus norvegicus [15] = test: Compound was evaluated for its ability to block conditioned avoidance response (CAR) in rats; Dose administered perorally is 40 mg/kg; 51-75% block; assay type: functional; settings: route oral
Rattus norvegicus [16] = test: Compound was evaluated for its ability to block conditioned avoidance response (CAR) in rats; Dose administered perorally is 20 mg/kg; 51-75% block; assay type: functional; settings: route oral
In short: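 Lilly Wistar rats (120–130 g) trained in a shuttle box to cross on a 5-s buzzer; failure to respond within 1 s of its end gave a mild shock. Only high responders used. Groups of five dosed orally 1 h 50 min before test; 10-min habituation, then 20-min session. Blockade = shocks received as % of stimuli presented.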

Rattus norvegicus [17] = species: Rattus norvegicus; test: compound was evaluated for its ability to produce catalepsy activity in rats.; assay type: functional
In short: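 Groups of eight Lilly Wistar rats (180–190 g) dosed orally, front paws placed on 1.5-cm rod 7 cm above table at 0.5, 1, 1.5, 2, 3, 4, 5 h. Time held recorded up to 20 min, scored 0–5 (<10 s = 0 up to >20 min = 5). Maximum score per animal summed; group maximum 40.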

Rattus norvegicus [18] = test: Compound was evaluated for its ability to block conditioned avoidance response (CAR) in rats; Dose administered perorally is 25 mg/kg; 51-75% block; assay type: functional; settings: route oral
Rattus norvegicus [19] = test: Compound was evaluated for its ability to block conditioned avoidance response (CAR) in rats; Dose administered perorally is 40 mg/kg; no significant block 0-25%; assay type: functional; settings: route oral
Rattus norvegicus [20] = test: compound was evaluated for its ability to produce catalepsy activity in rats; Dose administered perorally is 20 mg/kg; assay type: functional; settings: route oral; in short: as §3
Rattus norvegicus [21] = test: compound was evaluated for its ability to produce catalepsy activity in rats; Dose administered perorally is 100 mg/kg; assay type: functional; settings: route oral; in short: as §3
Rattus norvegicus [22] = test: Compound was evaluated for its ability to block conditioned avoidance response (CAR) in rats; Dose administered perorally is 1.25 mg/kg; 51-75% block; assay type: functional; settings: route oral
Rattus norvegicus [23] = test: Compound was evaluated for its ability to block conditioned avoidance response (CAR) in rats; Dose administered perorally is 50 mg/kg; 51-75% block; assay type: functional; settings: route oral
Rattus norvegicus [24] = test: Compound was evaluated for its ability to block conditioned avoidance response (CAR) in rats; Dose administered perorally is 2.5 mg/kg; 31-50% block; assay type: functional; settings: route oral
Rattus norvegicus [25] = test: compound was evaluated for its ability to produce catalepsy activity in rats; Dose administered perorally is 2.5 mg/kg; assay type: functional; settings: route oral; in short: as §3
Rattus norvegicus [26] = test: Compound was evaluated for its ability to produce catalepsy activity in rats; Dose administered perorally is 50 mg/kg; no significant effect (group score 0-3); assay type: functional; settings: route oral; in short: as §3
Rattus norvegicus [27] = test: Compound was evaluated for its ability to block conditioned avoidance response (CAR) in rats; Dose administered perorally is 25 mg/kg; 31-50% block; assay type: functional; settings: route oral
Rattus norvegicus [28] = test: Compound was evaluated for its ability to block conditioned avoidance response (CAR) in rats; Dose administered perorally is 20 mg/kg; 26-30% block; assay type: functional; settings: route oral
Rattus norvegicus [29] = test: Compound was evaluated for its ability to block conditioned avoidance response (CAR) in rats; Dose administered perorally is 5 mg/kg; no significant block 0-25%; assay type: functional; settings: route oral
Rattus norvegicus [30] = test: Compound was evaluated for its ability to block conditioned avoidance response (CAR) in rats; Dose administered perorally is 50 mg/kg; 76-99% block; assay type: functional; settings: route oral
Rattus norvegicus [31] = test: Compound was evaluated for its ability to block conditioned avoidance response (CAR) in rats; Dose administered perorally is 25 mg/kg;n o significant block 0-25%; assay type: functional; settings: route oral

| SMILES | EDmin (Mus musculus [1]) | LD50 [2] | other results |
| --- | --- | --- | --- |
| CN1CCN(C2=Nc3ccccc3Nc3cscc32)CC1 | 25 mg/kg | 150 mg/kg | LD50 (Mus musculus [3]): 150 mg/kg; Activity (Rattus norvegicus [4]): 4; Activity (Rattus norvegicus [5]): 1 |
| CN(C)CCCN1c2ccccc2Sc2ccc(Cl)cc21 [CHLORPROMAZINE] | 6.25 mg/kg | – | Activity (Rattus norvegicus [6]): 3; Activity (Rattus norvegicus [7]): 1 |
| CCOC(=O)N1CCN(C2=Nc3cc(F)ccc3Nc3ccsc32)CC1 | >800 mg/kg | > 800 mg/kg | Activity (Rattus norvegicus [8]): 1 |
| CN1CCN(C2=Nc3cc(Cl)ccc3Nc3cscc32)CC1 | 3 mg/kg | 75 mg/kg | Activity (Rattus norvegicus [9]): 3; Activity (Rattus norvegicus [7]): 1 |
| c1ccc(CN2CCN(C3=Nc4ccccc4Nc4ccsc43)CC2)cc1 | 200 mg/kg | > 400 mg/kg | Activity (Rattus norvegicus [10]): 0 |
| Fc1ccc2c(c1)N=C(N1CCNCC1)c1sccc1N2 | 50 mg/kg | 400 mg/kg | Activity (Rattus norvegicus [11]): 2; Activity (Rattus norvegicus [12]): 1 |
| CN1CCN(C2=Nc3cc(Cl)ccc3Nc3ccsc32)CC1 | 6.25 mg/kg | 50 mg/kg | Activity (Rattus norvegicus [13]): 3; Activity (Rattus norvegicus [7]): 2 |
| CN1CCN(c2cccc3c2N=C2SC=CC2N=C3)CC1 (configuration not stated) | >50 mg/kg | > 50 mg/kg | – |
| Cc1cc2c(s1)C(N1CCN(C)CC1)=Nc1cc(F)ccc1N2 | 12.5 mg/kg | 150 mg/kg | Activity (Rattus norvegicus [14]): 0 |
| CN1CCN(C2=Nc3cc(C(F)(F)F)ccc3Nc3cscc32)CC1 | 50 mg/kg | > 200 mg/kg | Activity (Rattus norvegicus [15]): 3 |
| Clc1ccc2c(c1)N=C(N1CCNCC1)c1cscc1N2 | 25 mg/kg | > 400 mg/kg | Activity (Rattus norvegicus [10]): 0; Activity (Rattus norvegicus [12]): 0 |
| Fc1ccc2c(c1)N=C(N1CCNCC1)c1cscc1N2 | 100 mg/kg | 600 mg/kg | Activity (Rattus norvegicus [10]): 0; Activity (Rattus norvegicus [12]): 0 |
| CN1CCN(C2=Nc3cc(Cl)ccc3Nc3ccccc32)CC1 [CLOZAPINE] | 50 mg/kg | – | Activity (Rattus norvegicus [16]): 3; Activity (Rattus norvegicus [17]): 2 |
| CN1CCN(C2=Nc3ccccc3Nc3ccsc32)CC1 | 25 mg/kg | 100 mg/kg | Activity (Rattus norvegicus [18]): 3; Activity (Rattus norvegicus [5]): 2 |
| OCCCN1CCN(C2=Nc3cc(F)ccc3Nc3ccsc32)CC1 | 200 mg/kg | > 400 mg/kg | Activity (Rattus norvegicus [19]): 0; Activity (Rattus norvegicus [12]): 0 |
| Clc1cc2c(cc1Cl)Nc1cscc1C(N1CCNCC1)=N2 | 200 mg/kg | > 800 mg/kg | Activity (Rattus norvegicus [10]): 0; Activity (Rattus norvegicus [12]): 0 |
| CN1CCN(C2=Nc3cc(F)ccc3Nc3ccsc32)CC1 | 12.5 mg/kg | > 25 mg/kg | Activity (Rattus norvegicus [16]): 3; Activity (Rattus norvegicus [20]): 2 |
| CN1CCN(C2=Nc3ccc(C(F)(F)F)cc3Nc3cscc32)CC1 | 100 mg/kg | 600 mg/kg | Activity (Rattus norvegicus [10]): 0; Activity (Rattus norvegicus [12]): 0 |
| Fc1ccc2c(c1)N=C(N1CCN(Cc3ccccc3)CC1)c1sccc1N2 | 100 mg/kg | > 400 mg/kg | Activity (Rattus norvegicus [10]): 0 |

| SMILES | EDmin (Mus musculus [1]) | LD50 [2] | other results |
| --- | --- | --- | --- |
| Cc1scc2c1Nc1ccccc1N=C2N1CCN(C)CC1 | >100 mg/kg | 200 mg/kg | Activity (Rattus norvegicus [10]): 0; Activity (Rattus norvegicus [21]): 0 |
| c1ccc2c(c1)N=C(N1CCNCC1)c1cscc1N2 | 50 mg/kg | > 400 mg/kg | Activity (Rattus norvegicus [10]): 0; Activity (Rattus norvegicus [12]): 1 |
| CN1CCN(C2=Nc3ccccc3N(C)c3cscc32)CC1 | 25 mg/kg | 150 mg/kg | Activity (Rattus norvegicus [11]): 2; Activity (Rattus norvegicus [12]): 0 |
| O=C(CCCN1CCC(O)(c2ccc(Cl)cc2)CC1)c1ccc(F)cc1 [HALOPERIDOL] | 3 mg/kg | > 100 mg/kg | Activity (Rattus norvegicus [22]): 3; Activity (Rattus norvegicus [7]): 3 |
| O=CN1CCN(C2=Nc3ccccc3N(C=O)c3cscc32)CC1 | 200 mg/kg | 400 mg/kg | Activity (Rattus norvegicus [10]): 0 |
| OCCN1CCN(C2=Nc3cc(F)ccc3Nc3ccsc32)CC1 | 25 mg/kg | > 400 mg/kg | Activity (Rattus norvegicus [11]): 2; Activity (Rattus norvegicus [12]): 0 |
| CSc1ccc2c(c1)N(CCC1CCCCN1C)c1ccccc1S2 (configuration not stated) [THIORIDAZINE] | 25 mg/kg | – | Activity (Rattus norvegicus [23]): 3; Activity (Rattus norvegicus [5]): 1 |
| OCCN1CCN(CC/C=C2/c3ccccc3Sc3ccc(C(F)(F)F)cc32)CC1 [Z-FLUPENTIXOL] | 3 mg/kg | – | Activity (Rattus norvegicus [24]): 2; Activity (Rattus norvegicus [25]): 4 |
| c1ccc2c(c1)N=C(N1CCNCC1)c1sccc1N2 | 50 mg/kg | 400 mg/kg | Activity (Rattus norvegicus [8]): 1; Activity (Rattus norvegicus [26]): 0 |
| CSc1ccc2c(c1)N=C(N1CCN(C)CC1)c1cscc1N2 | 25 mg/kg | 400 mg/kg | Activity (Rattus norvegicus [27]): 2 |
| CN1CCN(C2=Nc3cc(F)ccc3Nc3cscc32)CC1 | 6.25 mg/kg | 100 mg/kg | Activity (Rattus norvegicus [28]): 1; Activity (Rattus norvegicus [20]): 1 |
| CN1CCN(C2=NC3=CSCC3=Nc3ccccc32)CC1 | 50 mg/kg | 50 mg/kg | Activity (Rattus norvegicus [29]): 0 |
| c1ccc(CN2CCN(C3=Nc4ccccc4Nc4cscc43)CC2)cc1 | 800 mg/kg | 800 mg/kg | Activity (Rattus norvegicus [10]): 0 |
| COc1ccc2c(c1)N=C(N1CCN(C)CC1)c1cscc1N2 | 50 mg/kg | 200 mg/kg | Activity (Rattus norvegicus [8]): 1; Activity (Rattus norvegicus [12]): 1 |
| CN1CCN(C2=Nc3cc(Cl)c(Cl)cc3Nc3cscc32)CC1 | 25 mg/kg | 400 mg/kg | Activity (Rattus norvegicus [30]): 4; Activity (Rattus norvegicus [7]): 1 |
| OCCCN1CCN(C2=Nc3ccccc3Nc3cscc32)CC1 | >400 mg/kg | > 400 mg/kg | Activity (Rattus norvegicus [8]): 1 |
| Cc1scc2c1C(N1CCN(C)CC1)=Nc1ccccc1N2 | 50 mg/kg | > 400 mg/kg | Activity (Rattus norvegicus [31]): 0 |
| OCCN1CCN(CC/C=C2\c3ccccc3Sc3ccc(C(F)(F)F)cc32)CC1 [E-FLUPENTIXOL] | >400 mg/kg | > 400 mg/kg | Activity (Rattus norvegicus [8]): 1; Activity (Rattus norvegicus [12]): 0 |

From ChEMBL document CHEMBL1121490, “10-Piperazinyl-4H-theino[3,2-b][1,5]- and -[3,4-b][1,5]benzodiazepines as potential neuroleptics” (J Med Chem, 1980)
